MEKK2wt PB1 HTS – raises or lowers MEK5 binding to wildtype human MEKK2 PB1 domain. Q9Y2U5. bead flow cytometry, Alexa488-MEK5 binding to MEKK2 WT; actives lie on both sides. binding response (% of control), % at 10 µM. 1.1% of 290,000 active. AID 1531; in the data active = binding response below about 67% or above about 130%
MEKK2 mut-MEK5 – signal of MEK5 binding to mutant human MEKK2 PB1 domain | percent response, % at 10 µM | 0.35% of 290,000 active | AID 1530 | bead flow cytometry, Alexa488-MEK5 binding to MEKK2 mutant; in the data active = percent response above about 24%, passing the limit was not always enough
MEKK3 PB1 HTS – modulators (inhibitors or enhancers) of MEK5 binding to human MEKK3 PB1 domain | bead-based flow cytometry, Alexa488-MEK5 binding to MEKK3; actives lie on both sides; 0 = blocked by unlabeled MEK5, 100 = vehicle | binding response (% of control), % at 10 µM | 1.4% of 290,000 active | AID 1529;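 active = binding response more than 3 SD above or below the average of its plate-row segment, actives on both sides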;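 note: Alexa488 bead fluorescence after subtracting the streptavidin-only scavenger bead signal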
Target sequence (Q99759 whole entry, looked up, the tested form may be a part): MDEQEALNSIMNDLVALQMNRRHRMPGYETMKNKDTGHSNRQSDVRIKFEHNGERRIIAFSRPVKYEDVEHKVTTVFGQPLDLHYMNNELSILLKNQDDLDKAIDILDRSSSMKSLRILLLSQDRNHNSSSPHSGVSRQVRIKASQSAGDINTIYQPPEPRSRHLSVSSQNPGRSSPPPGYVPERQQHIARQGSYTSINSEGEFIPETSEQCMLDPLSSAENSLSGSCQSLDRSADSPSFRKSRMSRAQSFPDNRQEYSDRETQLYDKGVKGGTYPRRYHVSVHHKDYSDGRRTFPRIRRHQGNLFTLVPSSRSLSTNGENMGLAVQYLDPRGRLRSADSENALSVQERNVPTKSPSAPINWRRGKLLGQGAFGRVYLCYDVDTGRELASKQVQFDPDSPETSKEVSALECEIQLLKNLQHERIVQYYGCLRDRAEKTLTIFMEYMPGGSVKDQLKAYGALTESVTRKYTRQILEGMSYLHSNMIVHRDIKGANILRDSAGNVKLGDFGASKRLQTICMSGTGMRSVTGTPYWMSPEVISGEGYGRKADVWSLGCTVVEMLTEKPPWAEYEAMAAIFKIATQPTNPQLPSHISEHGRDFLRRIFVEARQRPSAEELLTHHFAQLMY
Lipid droplet – hepatic lipid droplet formation modulation | inhibition, % at 6.5 µM | AML12 mouse hepatocytes, oleate lipid droplets, BODIPY imaging | 0.4% of 240,000 active;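 active = lipid droplet intensity inhibited by at least 50%, with more than 500 cells counted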
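Assay system: AML12 hepatocytes (mouse) / Also added: 100 µM oleic acid challenge / Times: overnight treatment with compound plus oleate / Detection: high-content imaging of BODIPY-stained droplets and DAPI nuclei / Evaluation: % inhibition of lipid droplet signal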
MEKK2wt confirm – raises or lowers MEK5 binding to wildtype human MEKK2, retest; binding response (% of control), % at 10 µM; bead flow cytometry, Alexa488-MEK5 binding to MEKK2 WT; actives lie on both sides; AID 1892; 2.4% of 5,900 active; shares compounds with MEKK3 PB1 HTS; in the data active = binding response below about 16% or above about 210%; inactive = in between
MEKK2mut-MEK5 – signal of MEK5 binding to mutant human MEKK2, retest; shares compounds with MEKK3 PB1 HTS; bead flow cytometry, Alexa488-MEK5 binding to MEKK2 mutant; percent response, % at 10 µM; 2% of 5,900 active; AID 1893; in the data active = percent response mostly above about 71%, no sharp cut-off; inactive = mostly below about 38%;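 note: higher means compound restores mutant binding toward wildtype level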
MEKK3-MEK5 inh – MEKK3-MEK5 PB1 inhibition, single concentration confirmation; AID 1894; binding response (% of control), % at 10 µM; bead flow cytometry, Alexa488-MEK5 binding to MEKK3; active compounds read low; 1.8% of 5,900 active; shares compounds with MEKK3 PB1 HTS;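 active = binding response below 72% of control, or above a set upper limit, though filed actives all read lower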;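 note: 100% = DMSO only wells and 0% = binding blocked by excess unlabeled MEK5; lower values mean stronger disruption of MEK5 binding to MEKK3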
Active calls of the source: *; nt = no result given; [ ] = another dose, or the depositor's remark. The list is not random: actives were taken first. Their share in the collection is about 2.6%.

SMILES	MEKK2wt PB1 HTS	MEKK2 mut-MEK5	MEKK3 PB1 HTS	Lipid droplet	MEKK2wt confirm	MEKK2mut-MEK5	MEKK3-MEK5 inh
N=c1c2c(-c3ccccc3)c(-c3ccccc3)n(Cc3ccco3)c2ncn1Cc1ccco1	152*	41*	112	-26	155	25	104
CN(C)/C(=N\S(=O)(=O)c1ccc(Cl)cc1)c1ccc(F)cc1	110	9	109	9	nt	nt	nt
Cc1ccc(S(=O)(=O)N(C)C)cc1NC(=S)NNC(=O)C1CC1	105	0	131*	5	99	-1	99
O=C(CSc1nc2ncc(Cl)cc2[nH]1)NCC(=O)Nc1ccc(F)c(F)c1F	104	-2	101	0	nt	nt	nt
CN(C)CCCN(C(=O)/C=C/c1cccs1)c1nc2c(F)cccc2s1	132	4	109	-16	nt	nt	nt
Cc1ccc(NS(=O)(=O)N(C)C)cc1	81	-4	71*[inhibitor]	17	99	-4	102
COc1ccc(/C=C(/NC(=O)/C=C/c2ccccc2)C(=O)N2CCOCC2)cc1	108	1	149*	-13	108	7	106
O=C1Nc2ccc([N+](=O)[O-])cc2OC1CCN1CCCC1 (configuration not stated)	114	5	141*	9	101	1	101
CCOc1ccc(-c2noc(=O)[nH]2)cc1	39*[inhibitor]	-33	23*[inhibitor]	nt	107	3	103
CCOC(=O)c1ccc(NC(=O)COc2ccccc2CNCCc2ccccc2)cc1	206*	39	102	-1	175	42	105
COc1ncnc2c1sc1nc(-c3ccccc3)c3c(c12)CCCC3	107	0	146*	-17	96	-3	102
COc1ccc(Br)cc1/C=C/C(=O)Nc1ccc(C)cc1	133	16	105	-2	nt	nt	nt
CC1CCCN(c2nc(N(C)c3ccccc3)nc(N)c2[N+](=O)[O-])C1 (configuration not stated)	102	3	107	8	nt	nt	nt
COC(=O)c1ccsc1NS(=O)(=O)c1ccccc1	101	-2	102	-8	nt	nt	nt
C#CCOCCOCCOCCNc1nc(N2CCN(C(=O)[C@H]([C@@H](C)CC)n3cc([C@@H](N)Cc4ccc(O)cc4)nn3)CC2)nc(N2CCN(C(=O)[C@H](Cc3ccc(O)cc3)n3cc([C@@H](N)C(C)CC)nn3)CC2)n1 (some centres not stated)	191*	58*	109	12	140	12	106
COc1ccc(CCC(=O)Nc2cc(Cl)ccc2N2CCN(C)CC2)cc1	117	25*	101	nt	124	14	108
O=C(NCCN1CCOCC1)c1cc(Sc2ccc(F)cc2F)nc2ccccc12	107	4	100	-40	nt	nt	nt
Cc1cc(C2=NNC(=NC3CC3)SC2)c(C)n1-c1c(C)n(C)n(-c2ccccc2)c1=O	101	0	104	3	nt	nt	nt
N=C1C=CC=C2C1=NC1(CCCCC1)N2O	2.0*[inhibitor]	-21	2.0*[inhibitor]	-14	84	-6	87
CC1(O)C(=O)C=C2C=C(c3ccc(C#N)cc3)OC=C2C1=O (configuration not stated)	91	0	101	nt	nt	nt	nt
C=CCOc1ccc(C2/C(=C(/O)c3ccc(OC)cc3)C(=O)C(=O)N2CCN2CCNCC2)cc1 (configuration not stated)	102	6	105	nt	nt	nt	nt
CCCC[C@@H]1CN=C(N)N1CC(C)(C)C	103	2	99	nt	nt	nt	nt
Cc1cccc(C(C)C)c1NC(=O)CN(C)Cc1cccc(F)c1	102	0	101	-55	nt	nt	nt
CC(C)CCNC(=O)C(=O)NCc1ccccc1	53	-20	49*[inhibitor]	-11	96	-1	97

High-throughput results (PubChem BioAssay)
